# Assay results gathered from unrelated publications.
# Lines come from different studies, so protocols differ. pEC50, pIC50: −log10 of the molar value.
Structure (SMILES),organism,test,system,conditions,quantity,result
O=C(CNc1nc(NS(=O)(=O)c2ccccc2)ncc1-c1nc2ccccc2s1)c1ccc(Br)cc1,Enterovirus B,plaque formation,"BGM, B4",,IC50,84 µg/mL
CC(C)CN1C[C@H]2CC[C@@H]3[C@]4(C)COC(C)(C)O[C@@H]4CC[C@@]3(C)[C@@H]2C[C@@H]1C1=CCOC1=O,unidentified human coronavirus,cytopathic effect,MRC5,"25 µM, 72 h",inhibition,28.6%
CCOC(=O)c1cc(C#N)c(=O)n(NS(=O)(=O)c2ccc(C)cc2)c1N,Enterovirus B,plaque formation,"BGM, B4",,IC50,90 µg/mL
CCCCCCC/C=C/C(=O)N1C(=O)/C(=C(/C)O)C(=O)C1CCC(=O)O (stereo not drawn),Proteus mirabilis,microbial growth,ATCC25933,,MIC,> 200 µg/mL
COC(=O)N[C@H](C(=O)N1CCC[C@H]1c1nc(-c2ccc(-c3ccc(-c4c[nH]c([C@@H]5CCCN5C(=O)[C@@H](NC(=O)OC)C(C)C)n4)cc3)cc2)c[nH]1)C(C)C,Hepatitis C virus,"viral replication, inhibitor, luciferase",GETYPE4A,replicon,pEC50,10.68
CC(=O)OC[C@@]1(C)[C@H]2CC[C@@H]3CN(Cc4cccc(Cl)c4)[C@@H](C4=CCOC4=O)C[C@H]3[C@]2(C)CC[C@H]1OC(C)=O,unidentified human coronavirus,cytopathic effect,MRC5,"25 µM, 72 h",inhibition,116%
Cc1ccc(S(=O)(=O)Nc2nc(N)c(-c3nc4ccccc4s3)c(-c3ccc(Cl)cc3)n2)cc1,Enterovirus B,plaque formation,"BGM, B4",,IC50,74 µg/mL
CCOC(=O)N[C@@H](C(=O)N1CCC[C@@H]1C(=O)Nc1cccc(C#CC#Cc2cccc(NC(=O)[C@H]3CCCN3C(=O)[C@H](NC(=O)OCC)C(C)C)c2)c1)C(C)C,Hepatitis C virus,"viral replication, inhibitor, luciferase","Huh-5-2, GETYPE1B","72 h, replicon",pEC50,< 5.00
CCCCCCC/C=C/C(=O)N1C(=O)/C(=C(\O)C2CCNCC2)C(=O)C1CC(C)C (stereo not drawn),Proteus mirabilis,microbial growth,ATCC25933,,MIC,200 µg/mL
CCOC(=O)N[C@H](CC(C)C)C(=O)N1CCC[C@@H]1C(=O)Nc1cccc(C#CC#Cc2cccc(NC(=O)[C@H]3CCCN3C(=O)[C@@H](CC(C)C)NC(=O)OCC)c2)c1,Hepatitis C virus,"viral replication, inhibitor, luciferase","Huh-5-2, GETYPE1B","72 h, replicon",pEC50,6.39
Nc1nc(-c2ccccc2)nc2[nH]nc(Nc3ccc(C(F)(F)F)cc3)c12,Enterovirus B,cytopathic effect,"HeLa, CVB3",,pIC50,6.85
CC(C)COC(=O)N[C@H](C(=O)N1CCC[C@H]1C(=O)Nc1cccc(C#CC#Cc2cccc(NC(=O)[C@@H]3CCCN3C(=O)[C@@H](NC(=O)OCC(C)C)C(C)C)c2)c1)C(C)C,Hepatitis C virus,"viral replication, inhibitor, luciferase","Huh-5-2, GETYPE1B","72 h, replicon",pEC50,6.42
CCOC(=O)C=c1[nH]c(=O)c(=Cc2cn(-c3ccccc3)nc2-c2ccc(C)cc2)s1,Acinetobacter baumannii,"microbial growth, well diffusion",,100000 µg/mL,inhibition zone,11 mm
O=C(Nc1ccccc1-c1ccc(F)c(F)c1)c1nccnc1C(F)(F)F,Colletotrichum orbiculare,microbial growth,,,EC50,> 100 µg/mL
Nc1nc(N)c2ncn([C@@H]3O[C@H](CO)[C@@H](F)[C@@H]3F)c2n1,Hepatitis C virus,"viral replication, inhibitor",Huh-7,replicon,pEC50,< 5.00
CCOC(=O)c1c(N)csc1-c1cn(-c2ccccc2)nc1-c1ccc(C)cc1,Acinetobacter baumannii,"microbial growth, well diffusion",,100000 µg/mL,inhibition zone,29 mm
COc1ccc(CN2C[C@H]3CC[C@@H]4[C@](C)(COC(C)=O)[C@H](OC(C)=O)CC[C@@]4(C)[C@@H]3C[C@@H]2C2=CCOC2=O)cc1,unidentified human coronavirus,cytopathic effect,MRC5,"25 µM, 72 h",inhibition,5.1%
Cc1c(NC(=O)CC2=NC(=O)CS2)c(=O)n(-c2ccccc2)n1C,Acinetobacter baumannii,"microbial killing, broth dilution",,,MBC,0.25 µg/mL
CCCCOC(=O)N[C@H](C(=O)N1CCC[C@H]1C(=O)Nc1cccc(C#CC#Cc2cccc(NC(=O)[C@@H]3CCCN3C(=O)[C@@H](NC(=O)OCCCC)[C@@H](C)CC)c2)c1)[C@H](C)CC,Hepatitis C virus,"viral replication, inhibitor, luciferase","Huh-5-2, GETYPE1B","72 h, replicon",pEC50,< 5.00
Nc1nc2c(ncn2[C@@H]2O[C@H](CO)[C@@H](F)[C@@H]2F)c(=O)[nH]1,Hepatitis C virus,"viral replication, inhibitor",Huh-7,replicon,pEC50,< 5.00
C[C@@]12COCO[C@@H]1CC[C@]1(C)[C@@H]2CC[C@@H]2CN(Cc3ccccc3)[C@@H](C3=CCOC3=O)C[C@H]21,unidentified human coronavirus,cytopathic effect,MRC5,"25 µM, 72 h",inhibition,9.5%
O=C(OC[C@H]1O[C@H](n2cnc3c(Cl)nc(Cl)nc32)[C@@H](F)[C@@H]1F)c1ccccc1,Hepatitis C virus,"viral replication, inhibitor",Huh-7,replicon,EC90,< 10 µM
CCCCCCC/C=C/C(=O)N1CC(=O)/C(=C(\C)O)C1=O,Proteus mirabilis,microbial growth,ATCC25933,,MIC,> 200 µg/mL
CO[C@@H](C(N)=O)[C@H](NC(=O)c1ccc(NC(=O)c2ccc(C#N)cc2)cc1)C(=O)Nc1ccc(C(=O)Nc2ccc(C(=O)Nc3ccc(C(=O)O)cc3)c(O)c2OC(C)C)cc1,Proteus mirabilis,microbial growth,DSM4479,,MIC,4 µg/mL
N#CC(=Cc1ccccc1O)C1=NC(=O)C(=Cc2cn(-c3ccccc3)nc2-c2ccccc2)S1,Acinetobacter baumannii,"microbial growth, well diffusion",,100000 µg/mL,inhibition zone,25 mm
CC(=O)OC[C@@]1(C)[C@H]2CC[C@@H]3CN(Cc4ccc(O)cc4)[C@@H](C4=CCOC4=O)C[C@H]3[C@]2(C)CC[C@H]1OC(C)=O,unidentified human coronavirus,cytopathic effect,MRC5,"25 µM, 72 h",inhibition,50.4%
Nc1nc(Cl)c2ncn([C@@H]3O[C@H](CO)[C@@H](F)[C@@H]3F)c2n1,Hepatitis C virus,"viral replication, inhibitor",Huh-7,replicon,pEC50,< 5.00
CCOC(=O)N[C@H](C(=O)N1CCC[C@H]1C(=O)Nc1cccc(C#CC#Cc2cccc(NC(=O)[C@@H]3CCCN3C(=O)[C@@H](NC(=O)OCC)[C@@H](C)CC)c2)c1)[C@H](C)CC,Hepatitis C virus,"viral replication, inhibitor, luciferase","Huh-5-2, GETYPE1B","72 h, replicon",pEC50,6.41
COC(=O)N[C@H](C(=O)N1CCC[C@H]1c1ncc(-c2ccc(-c3ccc(-c4cnc([C@@H]5CCCN5C(=O)[C@@H](NC(=O)OC)C(C)C)[nH]4)cc3)cc2)[nH]1)C(C)C,Hepatitis C virus,"viral replication, inhibitor","HeLa, GETYPE2A",replicon,pEC50,11.43
Cc1cn([C@H]2C[C@H](N=[N+]=[N-])[C@@H](CO)O2)c(=O)[nH]c1=O,Hepatitis C virus,"viral replication, inhibitor",Huh-7,replicon,EC90,> 10 µM
CCOC(=O)N[C@H](C(=O)N1CCC[C@H]1C(=O)Nc1ccc(C#CC#Cc2ccc(NC(=O)[C@@H]3CCCN3C(=O)[C@@H](NC(=O)OCC)C(C)C)cc2)cc1)C(C)C,Hepatitis C virus,"viral replication, inhibitor, luciferase","Huh-5-2, GETYPE1B","72 h, replicon",pEC50,7.05
CC1(C)OC[C@@]2(C)[C@H]3CC[C@@H]4CN(Cc5ccc(I)cc5)[C@@H](C5=CCOC5=O)C[C@H]4[C@]3(C)CC[C@H]2O1,unidentified human coronavirus,cytopathic effect,MRC5,"25 µM, 72 h",inhibition,87.2%
CC(C)(O/N=C(\C(=O)N[C@@H]1C(=O)N2C(C(=O)[O-])=C(C[n+]3ccccc3)CS[C@H]12)c1csc(N)n1)C(=O)O,Acinetobacter baumannii,"microbial growth, disc diffusion",,"10 µg/disc, clinical isolate",inhibition zone,6 mm
COc1ccc(CN2C[C@H]3CC[C@@H]4[C@](C)(CO)[C@H](O)CC[C@@]4(C)[C@@H]3C[C@@H]2C2=CCOC2=O)cc1,unidentified human coronavirus,cytopathic effect,MRC5,"25 µM, 72 h",inhibition,1.9%
N#CC(=Cc1ccc(Cl)cc1)C1=NC(=O)C(=Cc2cn(-c3ccccc3)nc2-c2ccccc2)S1,Acinetobacter baumannii,"microbial growth, well diffusion",,100000 µg/mL,inhibition zone,20 mm
C[C@@]12COCO[C@@H]1CC[C@]1(C)[C@@H]2CC[C@@H]2CN(Cc3ccc(F)cc3)[C@@H](C3=CCOC3=O)C[C@H]21,unidentified human coronavirus,cytopathic effect,MRC5,"25 µM, 72 h",inhibition,32%
CCCCCCC/C=C/C(=O)N1C(=O)/C(=C(/C)O)C(=O)C1Cc1ccc(O)cc1 (stereo not drawn),Proteus mirabilis,microbial growth,ATCC25933,,MIC,> 200 µg/mL
C/C(=C\c1ccc(C#N)cc1)C(=O)Nc1ccc(C(=O)N[C@@H](CC(N)=O)C(=O)Nc2ccc(C(=O)Nc3ccc(C(=O)Nc4ccc(C(=O)O)cc4)c(O)c3OC(C)C)cc2)cc1,Proteus mirabilis,microbial growth,DSM4479,,MIC,> 64 µg/mL
Nc1nc(NS(=O)(=O)c2ccccc2)ncc1-c1nc2ccccc2s1,Enterovirus B,plaque formation,"BGM, B4",,IC50,85 µg/mL
[N-]=[N+]=Nc1nc(N=[N+]=[N-])c2ncn([C@@H]3O[C@H](COC(=O)c4ccccc4)[C@@H](F)[C@@H]3F)c2n1,Hepatitis C virus,"viral replication, inhibitor",Huh-7,replicon,EC90,> 10 µM
CCCCC(=O)N1C(=O)/C(=C(/C)O)C(=O)C1CC(C)C (stereo not drawn),Proteus mirabilis,microbial growth,ATCC25933,,MIC,> 200 µg/mL
C[C@@]1(O)[C@H](O)[C@@H](CO)O[C@H]1n1ccc(N)nc1=O,Hepatitis C virus,"viral replication, inhibitor",Huh-7,replicon,pEC50,5.74
Cc1c(NN=C2SC(C(C#N)=Cc3ccccc3)=NC2=O)c(=O)n(-c2ccccc2)n1C,Acinetobacter baumannii,"microbial growth, well diffusion",,100000 µg/mL,inhibition zone,16 mm
Oc1ccc(/C=C/c2cc(O)cc(O)c2)cc1,Leishmania tarentolae,"parasite growth, resazurin",,"48 h, promastigote",pIC50,4.10
Nc1nc(Cl)c2ncn([C@@H]3O[C@H](COC(=O)c4ccccc4)[C@@H](F)[C@@H]3F)c2n1,Hepatitis C virus,"viral replication, inhibitor",Huh-7,replicon,pEC50,5.33
